Experimental data: ChEMBL document CHEMBL1649436, “Antiviral activity of MK-4965, a novel nonnucleoside reverse transcriptase inhibitor” (Antimicrob Agents Chemother, 2009)

Legend:
[1] = test system: Human immunodeficiency virus 1; test: Antiviral activity against HIV1 isolate R8 harboring reverse transcriptase L100I and K103N mutant relative to drug-sensitive HIV1 CNDO; type: functional
[2] = test system: Human immunodeficiency virus 1; test: Ratio of EC95 for HIV1 isolate R8 harboring reverse transcriptase Y181C mutant in presence of 50% human serum to EC95 for HIV1 isolate R8 harboring wild type reverse transcriptase in presence of 50% human serum; type: functional
In short: (§1)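 Ratios of EC95 values from the MT-4 multiple-cycle assay: R8 variants infected 24 h at low MOI, then reseeded in RPMI 1640 with 10% FBS or 50% type AB human serum with threefold dilutions (833–0.32 nM) for 72 h; p24 by AlphaScreen; EC95 = lowest concentration cutting p24 ≥95% versus untreated controls.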

[3] = test system: Plasma; test: Plasma protein binding in HIV1 infected patient; type: ADME, cell-free; conditions: human
[4] = test system: Human immunodeficiency virus 1; test: Antiviral activity against HIV1 isolate R8 harboring reverse transcriptase K103N mutant infected in human MT4 cells assessed as inhibition of viral replication after 72 hrs in presence of 50% human serum; type: functional; conditions: Human immunodeficiency virus 1, isolate R8, MT4, 72 h
In short: (§2)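 Multiple-cycle assay: MT-4 cells (2.5 × 10^5) infected with R8-based virus at low MOI, no inhibitor, 24 h at 37°C, 5% CO2; washed, reseeded at 5 × 10^4 cells in RPMI 1640 with 10% FBS or 50% type AB human serum; threefold serial dilutions from 833 nM to 0.32 nM; 72 h; p24 in medium by AlphaScreen; EC95 = lowest concentration giving ≥95% p24 reduction versus untreated.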

[5] = test system: Human immunodeficiency virus 1; test: Antiviral activity against HIV1 isolate R8 harboring wild type reverse transcriptase infected in human MT4 cells assessed as inhibition of viral replication after 72 hrs in presence of 10% FBS; type: functional; conditions: Human immunodeficiency virus 1, isolate R8, MT4, 72 h; in short: as §2
[6] = test system: Human immunodeficiency virus 1; test: Antiviral activity against HIV1 isolate R8 harboring reverse transcriptase F227C mutant relative to drug-sensitive HIV1 CNDO; type: functional
[7] = test system: Human immunodeficiency virus 1; test: Ratio of EC95 for HIV1 isolate R8 harboring reverse transcriptase K103N mutant in presence of 50% human serum to EC95 for HIV1 isolate R8 harboring wild type reverse transcriptase in presence of 50% human serum; type: functional; in short: as §1
[8] = test system: Human immunodeficiency virus 1; test: Antiviral activity against HIV1 isolate R8 harboring reverse transcriptase Y181C mutant infected in human MT4 cells assessed as inhibition of viral replication after 72 hrs in presence of 50% human serum; type: functional; conditions: Human immunodeficiency virus 1, isolate R8, MT4, 72 h; in short: as §2
[9] = test system: Human immunodeficiency virus 1; test: Antiviral activity against HIV1 isolate R8 harboring reverse transcriptase Y181C mutant infected in human MT4 cells assessed as inhibition of viral replication after 72 hrs in presence of 10% FBS; type: functional; conditions: Human immunodeficiency virus 1, isolate R8, MT4, 72 h; in short: as §2
[10] = test system: Human immunodeficiency virus 1; test: Antiviral activity against HIV1 isolate R8 harboring reverse transcriptase Y181I mutant relative to drug-sensitive HIV1 CNDO; type: functional
[11] = test system: Human immunodeficiency virus 1; test: Antiviral activity against HIV1 isolate R8 harboring reverse transcriptase K103N and Y181C mutant infected in human MT4 cells assessed as inhibition of viral replication after 72 hrs in presence of 50% human serum; type: functional; conditions: Human immunodeficiency virus 1, isolate R8, MT4, 72 h; in short: as §2
[12] = test system: Human immunodeficiency virus 1; test: Antiviral activity against HIV1 isolate R8 harboring reverse transcriptase K103N and Y181C mutant infected in human MT4 cells assessed as inhibition of viral replication after 72 hrs in presence of 10% FBS; type: functional; conditions: Human immunodeficiency virus 1, isolate R8, MT4, 72 h; in short: as §2
[13] = test system: Human immunodeficiency virus 1; test: Antiviral activity against HIV1 isolate R8 harboring reverse transcriptase K101P mutant relative to drug-sensitive HIV1 CNDO; type: functional
[14] = test system: Plasma; test: Plasma protein binding in healthy human at 200 mg/kg; type: ADME, organism-based; parameters: dose 200 mg/kg; conditions: in vivo
[15] = test system: Human immunodeficiency virus 1; test: Ratio of EC95 for HIV1 isolate R8 harboring reverse transcriptase K103N and Y181C mutant in presence of 50% human serum to EC95 for HIV1 isolate R8 harboring wild type reverse transcriptase in presence of 50% human serum; type: functional; in short: as §1
[16] = test system: Human immunodeficiency virus 1; test: Antiviral activity against HIV1 isolate R8 harboring reverse transcriptase Y181C and K103N mutant relative to drug-sensitive HIV1 CNDO; type: functional
[17] = test system: Human immunodeficiency virus 1; test: Antiviral activity against HIV1 isolate R8 harboring reverse transcriptase M230L mutant relative to drug-sensitive HIV1 CNDO; type: functional
[18] = test system: Human immunodeficiency virus 1; test: Antiviral activity against HIV1 isolate R8 harboring wild type reverse transcriptase infected in human MT4 cells assessed as inhibition of viral replication after 72 hrs in presence of 50% human serum; type: functional; conditions: Human immunodeficiency virus 1, isolate R8, MT4, 72 h; in short: as §2
[19] = test system: Human immunodeficiency virus 1; test: Antiviral activity against HIV1 isolate R8 harboring reverse transcriptase K103N mutant infected in human MT4 cells assessed as inhibition of viral replication after 72 hrs in presence of 10% FBS; type: functional; conditions: Human immunodeficiency virus 1, isolate R8, MT4, 72 h; in short: as §2
[20] = test system: Human immunodeficiency virus 1; test: Antiviral activity against NRTI-, PI-resistant HIV1 harboring mutant reverse transcriptase relative to HIV1 CNDO with wild type reverse transcriptase; type: functional
In short: (§3)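 Single-cycle PhenoScreen assay run by Monogram Biosciences, using viruses carrying RT sequences from clinical isolates, subtypes/CRFs or PI/NRTI-resistant clade B viruses; nine serial drug concentrations; activity expressed relative to drug-sensitive reference strain CNDO (protease and RT from NL4-3), with multidrug-resistant MDRC4 as assay-performance control.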

[21] = test system: Human immunodeficiency virus 1; test: Antiviral activity against HIV1 CRF02_AG harboring mutant reverse transcriptase relative to HIV1 CNDO with wild type reverse transcriptase; type: functional; in short: as §3
[22] = test system: Human immunodeficiency virus 1; test: Antiviral activity against HIV1 CRF17_BF harboring mutant reverse transcriptase relative to HIV1 CNDO with wild type reverse transcriptase; type: functional; in short: as §3

Compound | Activity [3] [%] | EC95 [4] [nM] | EC95 [5] [nM] | EC95 [8] [nM] | EC95 [9] [nM] | EC95 [11] [nM] | EC95 [12] [nM] | Activity [14] [%] | EC95 [18] [nM] | EC95 [19] [nM] | other results
Cc1cc(C#N)cc(C)c1Oc1nc(Nc2ccc(C#N)cc2)nc(N)c1Br [ETRAVIRINE] | > 99.5 | 43 | 4 | 266 | 26 | 542 | 56 | > 99.5 | 38 | 6 | fold change (FC) [1]: > 10; fold change (FC) [2]: 7; fold change (FC) [6]: > 10; fold change (FC) [7]: 1.1; fold change (FC) [10]: > 10; fold change (FC) [13]: > 10; fold change (FC) [15]: 14; fold change (FC) [16]: > 10; fold change (FC) [17]: > 10
Nc1ccn([C@@H]2CS[C@H](CO)O2)c(=O)n1 [LAMIVUDINE] | – | – | – | – | – | – | – | – | – | – | fold change (FC) [20]: 5.96; fold change (FC) [21]: 1.31; fold change (FC) [22]: 1.37
O=C1Nc2ccc(Cl)cc2[C@@](C#CC2CC2)(C(F)(F)F)O1 [EFAVIRENZ] | > 99.5 | 1730 | 3.8 | 89 | 8.4 | 3390 | 322 | > 99.5 | 38 | 245 | –
